Data on six compounds can be found in ChEMBL document CHEMBL1129067, “Dioxabicyclooctanyl naphthalenenitriles as nonredox 5-lipoxygenase inhibitors: structure-activity relationship study directed toward the improvement of metabolic stability” (J Med Chem, 1996).

The species entered for experiment [1] is Homo sapiens. Description: Compound was tested for the inhibition of LTB4 production in human whole blood (HWB). It is filed as functional. The note with it: Homo sapiens, Blood. The procedure, abridged: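 LTB4 generation measured in human whole blood. IC50 values are the mean of at least two independent titrations, though some values come from a single titration. Where more than two IC50 values were determined, the 95% confidence limits were within 90% of the mean.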

The species entered for experiment [2] is Homo sapiens. Kind of experiment: Test inhibition of LTB4 production in human peripheral blood polymorphonuclear leukocytes (HPMN). Type of experiment: functional. The following applies: Homo sapiens. The procedure, abridged:
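LTB4 generation measured in human peripheral blood polymorphonuclear leukocytes. IC50 values are the mean of at least two independent determinations, though some values come from a single titration.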

Experiment [3] concerns the target T1, Polyunsaturated fatty acid 5-lipoxygenase (Homo sapiens, UniProt P09917).
T1 sequence (P09917 whole entry): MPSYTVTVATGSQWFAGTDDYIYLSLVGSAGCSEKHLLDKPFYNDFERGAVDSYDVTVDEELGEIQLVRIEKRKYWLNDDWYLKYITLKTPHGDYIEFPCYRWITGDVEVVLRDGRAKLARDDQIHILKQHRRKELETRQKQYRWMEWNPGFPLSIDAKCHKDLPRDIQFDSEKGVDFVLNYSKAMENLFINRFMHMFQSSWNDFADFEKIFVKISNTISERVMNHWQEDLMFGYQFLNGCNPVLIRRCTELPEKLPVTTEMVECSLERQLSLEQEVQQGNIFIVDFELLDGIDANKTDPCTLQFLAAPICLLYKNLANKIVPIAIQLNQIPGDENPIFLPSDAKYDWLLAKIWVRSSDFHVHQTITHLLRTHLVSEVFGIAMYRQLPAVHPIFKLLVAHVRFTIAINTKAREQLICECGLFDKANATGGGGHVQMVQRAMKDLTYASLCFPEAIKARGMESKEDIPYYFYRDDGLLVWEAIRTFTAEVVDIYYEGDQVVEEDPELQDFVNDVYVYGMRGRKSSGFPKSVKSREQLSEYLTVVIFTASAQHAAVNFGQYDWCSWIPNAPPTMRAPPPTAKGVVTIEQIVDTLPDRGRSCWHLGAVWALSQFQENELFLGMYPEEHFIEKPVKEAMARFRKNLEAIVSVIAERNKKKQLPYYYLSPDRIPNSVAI
Kind of experiment: Potency to inhibit oxidation of arachidonic acid by recombinant human 5-lipoxygenase.

Usually IC50 stands for the concentration needed to halve the response being measured.

Turning to `Cn1nnc(-c2cc(-c3ccccc3)c3ccc(OCc4cccc(C5(O)CCOCC5)c4)cc3c2)n1`, the results for the IC50 in experiment [1], in experiment [2] and in experiment [3] were 310 nM, 4 nM and 120 nM, respectively.
For `OC1(c2cccc(COc3ccc4c(-c5ccoc5)cc(Cc5nccs5)cc4c3)c2)CCOCC1`, the IC50 in experiment [1] is 660 nM; in experiment [2], 1 nM; in experiment [3] it was 140 nM.
On to `O=C1OCc2c1cc1cc(OCc3cccc(C4(O)CCOCC4)c3)ccc1c2-c1cccnc1`, for which the IC50 in experiment [1] worked out at 1200 nM; in experiment [2], 25 nM; in experiment [3] it was 720 nM.
`O=C1OC(O)c2c1cc1cc(OCc3cccc(C4(O)CCOCC4)c3)ccc1c2-c1ccccc1` (stereo not drawn): the results for the IC50 in experiment [1], in experiment [2] and in experiment [3] were over 3000 nM, over 700 nM and over 6000 nM, respectively.
For `CC(=O)c1cc(-c2ccccc2)c2ccc(OCc3cccc(C4(O)CCOCC4)c3)cc2c1`, the figures for the IC50 in experiment [1], in experiment [2] and in experiment [3] were 90 nM, 2 nM and 130 nM, respectively.
For the compound `COCc1cc(-c2ccccc2)c2ccc(OCc3cccc(C4(O)CCOCC4)c3)cc2c1`, the IC50 in experiment [1] worked out at 200 nM; in experiment [2] it was 4 nM; in experiment [3], 160 nM.
